Screens deposited in PubChem BioAssay by several laboratories.
The full list was thinned out, with hits kept by preference.
T cruzi inh = inhibitors of intracellular T. cruzi growth, primary screen, luminescence, NIH3T3 host cells | AID 1885, 2009 | T. cruzi beta-gal in NIH3T3, 90 h | inhibition, % (concentration not given with the values) | actives 1.4% (n = 300,000);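 active = mean inhibition across valid replicates above about 55%, limit read from the data; inconclusive = mean below that limit but half or more replicates reach it; inactive = mean below it, under half of replicates reach it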;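 also: signal also drops with host cell toxicity which is not excluded here; 0% = plate median of DMSO wells and 100% = zero luminescence signal; higher percent means less beta-gal luminescence so fewer parasites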
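System: NIH/3T3 fibroblasts plus reporter T. cruzi. Medium: DMEM plus 2% FBS. Probe or stimulus: 5000 reporter trypomastigotes per well. Compound: single 50 nL compound addition per well in DMSO. Incubation: co-culture of at least 90 h after 3 h attachment. Detection: GalScreen β-gal luminescence, detergent lysis, 60 min. Evaluation: parasite load inhibition, %.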
Lmaj promast = Leishmania major promastigote growth inhibition, primary screen. Leishmania major promastigotes, resazurin fluorescence viability. inhibition, % at 10 µM. actives 9% (n = 200,000). AID 1063, 2008; in the data active = inhibition above about 50%;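 also: promastigotes grown with compound for 44 hours at 28 °C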
Hsp70 act = Hsp70 transcriptional activators, primary screen, cell-based, HeLa, Hsp70 promoter luciferase, luminescence, 10 µM | actives 0.04% (n = 200,000) | HeLa Hsp70 promoter luciferase reporter; scaled: vehicle 0, proteasome-inhibitor control 100% | activation, % at 10 µM;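 active = activation above the mean across all tested compounds plus 3 SD, cutoff set per campaign, cut at about 5.5% in these data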;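 also: 100% = MG132 at 30 µM as the positive control and 0% = DMSO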
HSF1 inhib = HSF1 inhibitors in luciferase reporter cells, primary screen, cell-based, NIH3T3, luminescence; NIH3T3-HGL HSE-luciferase, MG132-induced, luminescence 8 h; active compounds read low; actives 0.77% (n = 300,000); activity change, negative = inhibition, % at 7.5 µM (by protocol);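 active = more than half of replicate wells show activity change below -50%, luminescence cut by over half; inconclusive = some wells, but at most half, below -50%; inactive = no replicate well below -50%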;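 also: luciferase reports HSF-1 transcriptional activity via heat shock element; 0% = median of DMSO wells and -100% = zero luminescence signal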
HSF-1 act = HSF-1 activators, primary screen, NIH3T3-HGL cells, MG132 stress, luminescence, single point. NIH3T3-HGL HSF-1 luciferase reporter, 8 h; 100% = twice DMSO control signal. activation, % at 9 µM. actives 1.7% (n = 300,000);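 active = mean replicate activation of at least 50% with a set share of replicates each reaching 50%; inconclusive = only one of those two conditions met; inactive = mean below 50% and too few replicates reaching it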;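 also: 0% = median of the neutral control wells and 100% = twice that signal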
* = called active by the depositor; ? = inconclusive; · = no result shown.

SMILES | T cruzi inh | Lmaj promast | Hsp70 act | HSF1 inhib | HSF-1 act
CN(C)CCN1C(=O)C2C(C(=O)Nc3cc(Cl)cc(Cl)c3)C3C=CC2(O3)C1C(=O)NC1CCCCC1 (centres undefined) | 11 | · | · | 46 | 85*
CC1CCCN(C(=O)c2ccccc2OC2CCN(S(C)(=O)=O)CC2)C1 (centres undefined) | -2 | 4 | 0 | 23 | 64*
CCCN(CCC)S(=O)(=O)c1ccc2c(c1)CCCN2C(C)=O | 0 | -7 | 0 | -2 | 18
COc1ccc2cc(-c3ccccc3)ncc2c1 | 10 | · | · | 35 | 75*
Cc1nnc(NC(=O)CCn2cnc3ccccc3c2=O)s1 | -11 | -8 | 0 | 6 | 4
Cc1ccccc1/C=N/NC(=O)Cn1cnc([N+](=O)[O-])n1 | 7 | 24 | 0 | -5 | 0
Cc1nn(-c2ccccc2)c(C)c1/C=N/NC(=O)CSc1nnc(SCc2ccccc2Cl)s1 | 23 | 11 | 0 | 41 | 68*
O=S(=O)(Cc1ccccc1)N1CCN(C/C=C/c2ccccc2)CC1 | 15 | 71* | 0 | 3 | -11
CCN(Cc1ccccc1)S(=O)(=O)c1cc(C(=O)NCC2CCCCC2)ccc1OC | 26 | 98* | 0 | 72 | ?
N#Cc1ccc(-c2cccs2)nc1SCc1cccnc1 | 6 | · | · | -7 | -16
Cc1cc(C)c(C#N)c(SCC(=O)NC(C)(C)C)n1 | 1 | -5 | 0 | -65* | -74
CC1CCc2c(nc3ncnn3c2N2CCN(c3ccccc3)CC2)C1 (centres undefined) | 3 | 52* | 0 | -2 | -16
CCN1CCN(C(=O)CCCn2c(C)c3cnn(-c4ccccc4)c(=O)c3c2C)CC1 | -33 | 69* | 0 | -6 | -18
Cc1ccccc1NC(=O)c1c2c(nc3ccccc13)CCC2 | -14 | -3 | 0 | -9 | 7
O=C(Nc1ccc2c(c1)nc1n2CCN(Cc2ccccc2)C1)NC1CCCCC1 | 3 | 1 | 0 | -4 | -4
CN1CCN(c2ccccc2NC(=O)c2cccc([N+](=O)[O-])c2)CC1 | 7 | -3 | 0 | -17 | 7
CC1(C)Cc2c(c(N3CCOCC3)nc3sc4c(NCCN5CCOCC5)nnnc4c23)CS1 | 10 | · | · | -5 | -4
O=C1c2ccccc2C(Nc2ccc(F)c(Cl)c2)N1c1ccccn1 (centres undefined) | 40 | 5 | 0 | 9 | 0
Cn1c(C(=O)NCCN2CCOCC2)cc2sccc21 | -17 | 6 | 0 | 4 | -1
Cc1ccc2nc(NC(=O)CCCC(=O)O)sc2c1 | -2 | -4 | -1 | · | ·
CCOC(=O)C(=O)NNc1cccc(C)c1C | 12 | -7 | 0 | -2 | -8
Cc1ccc(C(C(=O)Nc2ccc3c(c2)OCO3)N(C)C(=O)Cc2c[nH]c3ccccc23)cc1 (centres undefined) | 34 | 70* | -1 | -5 | 14
CN(C)C(=C(C#N)C#N)N1CCN(c2ccc(Cl)cc2)CC1 | -1 | -7 | 0 | -11 | -8
CC1CN(CC(O)COc2ccccc2C(C)(C)C)CC(C)O1 (centres undefined) | -8 | 92* | 0 | -6 | -28
N#Cc1ccccc1/C=N/Nc1nc(-c2ccccc2)c2cc(Cl)ccc2n1 | 0 | 3 | 0 | -12 | -16
SMILES | T cruzi inh | Lmaj promast | Hsp70 act | HSF1 inhib | HSF-1 act
CNCCCCOc1ccc(C(C)(C)C)cc1Cl | 59* | 98* | 1 | 2 | 16
O=C(CN(c1ccc(Cl)cc1)S(=O)(=O)c1ccc(Cl)c([N+](=O)[O-])c1)NCCc1ccccc1 | 74* | -2 | 0 | -2 | -24
O=c1c2c([nH]c3ccccc13)CCC2 | 4 | · | · | -5 | -15
COc1ccc(N2CCN(C(=O)COc3ncnc4ccccc34)CC2)cc1 | -13 | 0 | 0 | -11 | 8
S=C(N/N=C/c1ccc2c(c1)OCO2)NC1CC2CCC1C2 (centres undefined) | 29 | · | · | 22 | 39
O=C(NCc1cccnc1)C(=O)NCC(c1ccco1)N1CCN(c2ccccc2F)CC1 (centres undefined) | 4 | 56* | 0 | -3 | 26
CCCCN(Cc1ccccc1)S(=O)(=O)c1cc(Br)cc2c1N(C(C)=O)C(C)C2 (centres undefined) | 46 | 98* | 0 | 6 | 9
CSc1ccc(S(=O)(=O)NCC(=O)OCC(=O)N(Cc2ccccc2)C(C)C)cc1[N+](=O)[O-] | 14 | · | · | -1 | 5
CCOC(=O)c1c(-c2ccc(C)o2)csc1NC(=S)NC(=O)N(C)C | 2 | 2 | 0 | 42 | 56*
NCC(O)CN1CCN(Cc2ccccc2)CC1 (centres undefined) | -23 | · | · | -1 | -11
CCOc1cccc(OCCCCN2CCOCC2)c1 | -3 | 93* | 0 | -2 | -6
CC1CCN(c2nc3ccccc3nc2N2CCC(C)CC2)CC1 | -23 | -7 | 0 | 0 | 7
COc1cccc(CNC23CC4CC(CC(C4)C2)C3)c1OCc1ccccc1 | 43 | 92* | 0 | -9 | -12
O=C(O)Cc1sc(N/N=C\c2ccccc2)nc1-c1ccccc1 | -2 | 5 | 0 | 43 | 60*
CCC(=O)n1nc(-c2cccnc2)nc1NCc1cccs1 | -22 | -4 | 0 | -91* | -93
CCOC(=O)/C(=N/O)C1=NC(C)(C)Cc2cc(C)c(C)cc21 | -9 | -4 | 0 | -1 | -7
C=C(C)CSc1nc2sc3c(c2c(=O)n1C1CCCCC1)CCN(C)C3 | 59* | · | · | -4 | -9
O=C(c1c(Cl)cccc1Cl)N1CCN(c2ncccn2)CC1 | -22 | · | · | -1 | -16
CNc1ccc(/C=C/C(=O)c2ccc(C)cc2)cc1[N+](=O)[O-] | 16 | 24 | 0 | 25 | 34
O=C(c1ccccc1)C(CCC(CN1CCOCC1)C(=O)c1ccccc1)CN1CCOCC1 (centres undefined) | -3 | 100* | 0 | 64 | 86*
CS(=O)(=O)N1CCc2cc(C(=O)N3CCN(c4ccccc4F)CC3)ccc21 | 0 | · | · | 11 | 6
COCCNC(=O)c1cc2c(-c3ccccc3F)nn(C)c2s1 | 21 | 3 | 0 | -2 | 3
O=C(c1ccc(S(=O)(=O)N2CCCCC2)cc1)N1CCN(Cc2ccc3c(c2)OCO3)CC1 | 8 | 98* | 0 | 0 | 3
CC(C)C(NC(=O)c1ccc(C(C)(C)C)cc1)C(=O)Nc1cccc(S(N)(=O)=O)c1 (centres undefined) | -12 | 3 | 0 | -7 | 13
